Data taken from paper PMC3857970 (European journal of medicinal chemistry, 2012).

The compounds below were run against recombinant human ALR2 (Homo sapiens, UniProt P15121) (assay: ALR2 inhibition assay). Conditions: not given.
Type: biochemical

| Structure (SMILES) | ALR2 inhibitory activity (in words) | IC50 [µM] |
| --- | --- | --- |
| COc1cc(/C=C/C(=O)N2CCC=CC2=O)cc(OC)c1OC [Compound 1, 5,6-Dihydro-1-((E)-3-(3,4,5-trimethoxyphenyl)acryloyl) pyridin-2(1H)-one] | moderate activity | – |
| COc1cc(C(CC(=O)N2CCC=CC2=O)c2c[nH]c3ccccc23)cc(OC)c1OC (stereo not drawn) [Compound 2a, 1-(3-(1H-Indol-3-yl)-3-(3,4,5-trimethoxyphenyl)propanoyl)-5,6-dihydropyridin-2(1H)-one] | – | > 500 |
| COc1cc(C(CC(=O)N2CCC=CC2=O)c2cn(C)c3ccccc23)cc(OC)c1OC (stereo not drawn) [Compound 2b, 1-(3-(3,4,5-Trimethoxyphenyl)-3-(1-methyl-1H-indol-3-yl)propanoyl)-5,6-dihydropyridin-2(1H)-one] | – | 100 |
| COc1cc(C(CC(=O)N2CCC=CC2=O)c2c[nH]c3ccc(I)cc23)cc(OC)c1OC (stereo not drawn) [Compound 2f, 1-(3-(5-Iodo-1H-indol-3-yl)-3-(3,4,5-trimethoxyphenyl)propanoyl)-5,6-dihydropyridin-2(1H)-one] | – | > 500 |
| COc1cc(C(CC(=O)N2CCC(c3c[nH]c4ccccc34)CC2=O)c2c[nH]c3ccccc23)cc(OC)c1OC (stereo not drawn) [Compound 3a, 1-(3-(1H-Indol-3-yl)-3-(3,4,5-trimethoxyphenyl)propanoyl)-4-(1H-indol-3-yl)piperidin-2-one] | – | 80 |
| COc1cc(C(CC(=O)N2CCC(c3cn(C)c4ccccc34)CC2=O)c2cn(C)c3ccccc23)cc(OC)c1OC (stereo not drawn) [Compound 3b, 1-(3-(3,4,5-Trimethoxyphenyl)-3-(1-methyl-1H-indol-3-yl)propanoyl)-4-(1-methyl-1H-indol-3-yl)piperidin-2-one] | – | > 500 |
| COc1cc(C(CC(=O)N2CCC(c3c[nH]c4ccc(I)cc34)CC2=O)c2c[nH]c3ccc(I)cc23)cc(OC)c1OC (stereo not drawn) [Compound 3f, 1-(3-(5-Iodo-1H-indol-3-yl)-3-(3,4,5-trimethoxyphenyl)propanoyl)-4-(5-iodo-1H-indol-3-yl)piperidin-2-one] | – | > 500 |
| COc1cc(C(CC(=O)O)c2c(C)[nH]c3ccccc23)cc(OC)c1OC (stereo not drawn) [Compound 4, 3-(3,4,5-Trimethoxyphenyl)-3-(2-methyl-1H-indol-3-yl) propanoic acid] | – | 72 |
| COC(=O)/C=C/c1cc(OC)c(OC)c(OC)c1 [Compound 5, (E)-Methyl 3-(3,4,5-trimethoxyphenyl)acrylate] | – | > 500 |
| O=C1C=CCCN1C(=O)C=Cc1ccccc1 [Compound 12, 1-Cinnamoyl-5,6-dihydropyridin-2(1H)-one] | – | > 500 |
| O=C1C=CCCN1C(=O)/C=C/c1cccc(C(F)(F)F)c1 [Compound 13, (E)-1-(3-(3-(Trifluoromethyl)phenyl)acryloyl)-5,6-dihydropyridin] | – | 400 |
| COc1ccc(OC)c(/C=C/C(=O)N2CCC=CC2=O)c1 [Compound 14, (E)-1-(3-(2,5-Dimethoxyphenyl)acryloyl)-5,6-dihydropyridin-2(1H)-one] | – | > 500 |
| O=C1C=CCCN1C(=O)/C=C/c1ccc2c(c1)OCO2 [Compound 16, (E)-1-(3-(Benzo[d][1,3]dioxol-5-yl)acryloyl)-5,6-dihydropyridin-2(1H)-one] | – | > 500 |
| O=C1C=CCCN1C(=O)/C=C/c1ccc(Cl)cc1 [Compound 17, (E)-1-(3-(4-Chlorophenyl)acryloyl)-5,6-dihydropyridin-2(1H)-one] | – | > 500 |
| O=C1C=CCCN1C(=O)/C=C/c1ccc2ccccc2c1 [Compound 18, (E)-1-(3-(Naphthalen-2-yl)acryloyl)-5,6-dihydropyridin-2(1H)-one] | – | 350 |
| O=C1C=CCCN1C(=O)/C=C/c1cccc(Oc2ccccc2)c1 [Compound 20, (E)-1-(3-(3-Phenoxyphenyl)acryloyl)-5,6-dihydropyridin-2(1H)-one] | – | > 500 |
| O=C1C=CCCN1C(=O)/C=C/c1cccs1 [Compound 22, (E)-1-(3-(Thiophen-2-yl)acryloyl)-5,6-dihydropyridin-2(1H)-one] | – | > 500 |
| O=C1C=CCCN1C(=O)/C=C/C=C/c1ccc2c(c1)OCO2 [Compound 30, 1-((2E,4E)-5-(Benzo[d][1,3]dioxol-5-yl)penta-2,4-dienoyl)-5,6-dihydropyridin-2(1H)-one] | – | 500 |
| COc1cc(/C=C/C(=O)N2CCC=C(C(O)c3ccc(F)cc3)C2=O)cc(OC)c1OC (stereo not drawn) [Compound 32b, (E)-3-((4-Fluorophenyl)(hydroxy)methyl)-1-(3-(3,4,5-trimethoxyphenyl)acryloyl)-5,6-dihydropyridin-2(1H)-one] | – | > 500 |
| COc1cc(/C=C/C(=O)N2CCC=C(C(O)c3ccccc3[N+](=O)[O-])C2=O)cc(OC)c1OC (stereo not drawn) [Compound 32c, (E)-3-(Hydroxy(2-nitrophenyl)methyl)-1-(3-(3,4,5-trimethoxyphenyl)acryloyl)-5,6-dihydropyridin-2(1H)-one] | – | > 500 |
| COc1cc(/C=C/C(=O)N2CCC=C(C(O)c3ccc([N+](=O)[O-])cc3)C2=O)cc(OC)c1OC (stereo not drawn) [Compound 32d, (E)-3-(Hydroxy(4-nitrophenyl)methyl)-1-(3-(3,4,5-trimethoxyphenyl)acryloyl)-5,6-dihydropyridin-2(1H)-one] | – | > 500 |
| COc1cc(/C=C/C(=O)N2CCC=C(C(O)c3ccc(C#N)cc3)C2=O)cc(OC)c1OC (stereo not drawn) [Compound 32e, (E)-4-(Hydroxy(2-oxo-1-(3-(3,4,5-trimethoxyphenyl)acryloyl)-1,2,5,6-tetrahydropyridin-3-yl)methyl)benzonitrile] | – | > 500 |
| COc1cc(/C=C/C(=O)N2CCC=C(C(O)c3ccccn3)C2=O)cc(OC)c1OC (stereo not drawn) [Compound 32f, (E)-3-(Hydroxy(pyridin-2-yl)methyl)-1-(3-(3,4,5-trimethoxyphenyl)acryloyl)-5,6-dihydropyridin-2(1H)-one] | – | > 500 |
| COc1cc(/C=C/C(=O)N2CCC=C(C(O)c3ccc4ccccc4c3)C2=O)cc(OC)c1OC (stereo not drawn) [Compound 32h, (E)-3-(Hydroxy(naphthalen-2-yl)methyl)-1-(3-(3,4,5-trimethoxyphenyl)acryloyl)-5,6-dihydropyridin-2(1H)-one] | – | > 500 |
| COc1cc(/C=C/C(=O)N2CCC=C(C(O)c3ccc(C)cc3)C2=O)cc(OC)c1OC (stereo not drawn) [Compound 32i, (E)-3-(Hydroxy(p-tolyl)methyl)-1-(3-(3,4,5-trimethoxyphenyl)acryloyl)-5,6-dihydropyridin-2(1H)-one] | – | > 500 |
| COc1cc(/C=C/C(=O)N2CCC=C(C(O)c3ccccc3)C2=O)cc(OC)c1OC (stereo not drawn) [Compound 32j, (E)-3-(Hydroxy(phenyl)methyl)-1-(3-(3,4,5-trimethoxyphenyl)acryloyl)-5,6-dihydropyridin-2(1H)-one] | – | > 500 |
| COc1cc(/C=C/C(=O)N2CCCCC2)cc(OC)c1OC [Compound 33, (E)-1-(Piperidin-1-yl)-3-(3,4,5-trimethoxyphenyl) prop-2-en-1-one] | – | > 500 |
| COc1cc(/C=C/C(=O)N2CCCC2=O)cc(OC)c1OC [Compound 34, (E)-1-(3-(3,4,5-Trimethoxyphenyl)acryloyl)pyrrolidin-2-one] | – | > 500 |
| COc1cc(/C=C/C(=O)n2c(=O)oc3ccccc32)cc(OC)c1OC [Compound 35, (E)-3-(3-(3,4,5-Trimethoxyphenyl)acryloyl)benzo[d]oxazol-2(3H)-one] | – | > 500 |

Same assay, conditions: Michael adducts from N-benzyl / phenyl indoles

| Structure (SMILES) | enhancement of ALR2 inhibitory activity [folds] |
| --- | --- |
| COc1cc(C(CC(=O)N2CCC(c3cn(Cc4ccccc4)c4ccccc34)CC2=O)c2cn(Cc3ccccc3)c3ccccc23)cc(OC)c1OC (stereo not drawn) [Compound 3c, 1-(3-(1-Benzyl-1H-indol-3-yl)-3-(3,4,5-trimethoxyphenyl)propanoyl)-4-(1-benzyl-1H-indol-3-yl)piperidin-2-one] | 40 |
| COc1cc(C(CC(=O)N2CCC(c3c(-c4ccccc4)[nH]c4ccccc34)CC2=O)c2c(-c3ccccc3)[nH]c3ccccc23)cc(OC)c1OC (stereo not drawn) [Compound 3e, 1-(3-(3,4,5-Trimethoxyphenyl)-3-(2-phenyl-1H-indol-3-yl)propanoyl)-4-(2-phenyl-1H-indol-3-yl)piperidin-2-one] | 40 |

Same assay, conditions: average of four experimental values

| Structure (SMILES) | IC50 [µM] |
| --- | --- |
| O=C1C=CCCN1C(=O)/C=C/c1ccc(Br)cc1 [Compound 15, (E)-1-(3-(4-Bromophenyl)acryloyl)-5,6-dihydropyridin-2(1H)-one] | 350 |
| COc1cc(/C=C/C(=O)N2CCC=C(C(O)c3cccs3)C2=O)cc(OC)c1OC (stereo not drawn) [Compound 32g, (E)-3-(Hydroxy(thiophen-2-yl)methyl)-1-(3-(3,4,5-trimethoxyphenyl)acryloyl)-5,6-dihydropyridin-2(1H)-one] | > 500 |

The compounds below were run on human red blood cells (RBC) (assay: Sorbitol accumulation in RBC under high glucose conditions). Conditions: ex vivo high glucose conditions.
Type: cell-based
Outline: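 Fasted healthy male donors' heparinised blood; RBC washed three times in isotonic saline at 4 °C, resuspended in Krebs-Ringer bicarbonate pH 7.4 (5% CO2). Duplicates incubated 3 h, 37 °C, 5% CO2, with 5.5 or 55 mM glucose, with test compound at 1.4–20 µM. Cells homogenised in 0.8 M perchloric acid, spun, supernatant adjusted to pH 3.5 with K2CO3; sorbitol measured fluorometrically.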

| Structure (SMILES) | effect on sorbitol accumulation (in words) |
| --- | --- |
| COc1ccc2[nH]cc(C(CC(=O)N3CCC=CC3=O)c3cc(OC)c(OC)c(OC)c3)c2c1 (stereo not drawn) [Compound 2j, 1-(3-(5-Methoxy-1H-indol-3-yl)-3-(3,4,5-trimethoxyphenyl)propanoyl)-5,6-dihydropyridin-2(1H)-one] | inhibited the sorbitol accumulation |
| COc1cc(C(CC(=O)N2CCC(c3cn(Cc4ccccc4)c4ccccc34)CC2=O)c2cn(Cc3ccccc3)c3ccccc23)cc(OC)c1OC (stereo not drawn) [Compound 3c, 1-(3-(1-Benzyl-1H-indol-3-yl)-3-(3,4,5-trimethoxyphenyl)propanoyl)-4-(1-benzyl-1H-indol-3-yl)piperidin-2-one] | inhibited the sorbitol accumulation |
| COc1cc(C(CC(=O)N2CCC(c3c(-c4ccccc4)[nH]c4ccccc34)CC2=O)c2c(-c3ccccc3)[nH]c3ccccc23)cc(OC)c1OC (stereo not drawn) [Compound 3e, 1-(3-(3,4,5-Trimethoxyphenyl)-3-(2-phenyl-1H-indol-3-yl)propanoyl)-4-(2-phenyl-1H-indol-3-yl)piperidin-2-one] | inhibited the sorbitol accumulation |
